Laboratory results as given in ChEMBL document CHEMBL1138043, “Exploration of orally available calpain inhibitors 2: peptidyl hemiacetal derivatives” (J Med Chem, 2006).
≈ marks a conversion by molar mass, not a printed value. Calls of active or inactive are those of the source. No cut-off for these calls is given here.

Legend:
[1] = target: T1, Calpain-2 catalytic subunit (Sus scrofa, UniProt P43367); assay: Inhibition of porcein kidney m calpain
T1 sequence (P43367 whole entry): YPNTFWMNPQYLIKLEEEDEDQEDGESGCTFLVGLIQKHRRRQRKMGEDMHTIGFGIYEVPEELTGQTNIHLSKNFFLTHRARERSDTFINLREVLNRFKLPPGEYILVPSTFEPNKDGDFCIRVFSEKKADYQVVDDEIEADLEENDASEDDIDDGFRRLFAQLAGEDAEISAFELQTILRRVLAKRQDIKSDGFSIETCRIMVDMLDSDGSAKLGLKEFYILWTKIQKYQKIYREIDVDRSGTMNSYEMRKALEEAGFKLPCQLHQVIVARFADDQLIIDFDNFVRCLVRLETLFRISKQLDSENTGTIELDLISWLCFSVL
In short: (§1)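 Casein substrate at 0.5 mg/mL in 50 mM Tris-HCl pH 7.4 with 20 mM dithiothreitol and 1.0 nmol enzyme. Inhibitors were added in DMSO. Reaction was started with 20 mM CaCl2; blank wells received 1 mM EDTA instead. Incubation ran 60 min at 30 °C. Percent inhibition came from OD differences. IC50 is the mean of two independent determinations.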

[2] = Aqueous solubility at pH 7 at 25 degreeC; type: physicochemical
[3] = Metabolic stability in human hepatic S9 fraction after 0.5 hrs; type: ADME; settings: liver S9 fraction, read-out: Stability
In short: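 Compound at 5 µM final (added in acetonitrile) was incubated with human hepatic S9 in 50 mM potassium phosphate pH 7.4. An NADPH-generating system was present (3 mM MgCl2, 1 mM NADP+, 5 mM glucose-6-phosphate, 1 U/mL G6PDH). Incubation ran 30 min at 37 °C and was quenched with acetonitrile. Residual parent was measured by LC-UV or LC-MS/MS, n = 1.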

[4] = target: T2, Calpain-1 catalytic subunit (Homo sapiens, UniProt P07384); assay: Inhibition of human erythrocyte mu calpain; in short: as §1
T2 sequence (P07384 whole entry): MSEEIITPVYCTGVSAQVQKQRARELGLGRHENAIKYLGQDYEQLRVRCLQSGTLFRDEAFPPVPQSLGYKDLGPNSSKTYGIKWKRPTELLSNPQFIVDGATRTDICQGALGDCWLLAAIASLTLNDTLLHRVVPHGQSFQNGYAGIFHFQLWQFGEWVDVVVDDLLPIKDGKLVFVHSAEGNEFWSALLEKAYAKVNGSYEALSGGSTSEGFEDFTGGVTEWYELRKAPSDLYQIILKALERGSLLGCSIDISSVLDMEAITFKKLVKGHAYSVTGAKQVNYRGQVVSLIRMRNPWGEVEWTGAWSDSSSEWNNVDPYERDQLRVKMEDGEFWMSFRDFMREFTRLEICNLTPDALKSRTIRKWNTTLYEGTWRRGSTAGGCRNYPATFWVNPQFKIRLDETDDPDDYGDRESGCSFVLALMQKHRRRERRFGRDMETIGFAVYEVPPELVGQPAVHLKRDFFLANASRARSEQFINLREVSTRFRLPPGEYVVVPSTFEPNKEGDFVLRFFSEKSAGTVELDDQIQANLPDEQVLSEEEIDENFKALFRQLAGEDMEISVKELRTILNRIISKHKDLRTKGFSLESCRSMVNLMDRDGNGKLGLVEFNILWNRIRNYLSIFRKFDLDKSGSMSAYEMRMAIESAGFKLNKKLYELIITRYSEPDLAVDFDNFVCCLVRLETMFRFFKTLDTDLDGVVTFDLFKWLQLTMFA

[5] = Volume of distribution in Sprague-Dawley rat at 3 mg/kg, iv; type: ADME, organism-based; design: dose 3 mg/kg, route intravenous; settings: in vivo, read-out: Vdss
In short: (§2)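 Male Sprague-Dawley rats (200-250 g), single dose. Oral dosing as a suspension in 0.5% carboxymethyl cellulose; iv dosing at 10 mg/mL in 60% poly(ethylene glycol)/40% water. Plasma was taken from abdominal aorta blood under isoflurane at 0.1 (iv only), 0.25, 0.5, 1, 2, 4 and 8 h, with n = 4 or 5 per time point. Samples underwent solid-phase extraction and LC-MS/MS (MRM). Values are mean ± SD.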

[6] = AUC (0-infinity) in Sprague-Dawley rat at 10 mg/kg, po; type: ADME, organism-based; design: time infinity, dose 10 mg/kg, route oral; settings: plasma; in short: as §2
[7] = Oral bioavailability in Sprague-Dawley rat; type: ADME, organism-based; settings: in vivo; in short: as §2
[8] = Terminal half life in Sprague-Dawley rat at 3 mg/kg, iv; type: ADME, organism-based; design: dose 3 mg/kg, route intravenous; settings: in vivo; in short: as §2
Rattus norvegicus [9] = assay: Neuroprotective activity in Sprague-Dawley rat ischemia-reperfusion model measured as cell density in retinal ganglion cell layer at 100 mg/kg, po relative to control; type: functional
In short: (§3)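 Male Sprague-Dawley rats (150-250 g) received oral doses as a suspension in 0.5% CMC, 15 min before ischemia and again after reperfusion. Controls received vehicle. HE-stained nuclei in the ganglion cell layer 1-2 mm from the optic disk were counted over a 250 µm width at three sites. Comparison by Student t-test.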

[10] = Clearance in Sprague-Dawley rat at 3 mg/kg, iv; type: ADME, organism-based; design: dose 3 mg/kg, route intravenous; settings: in vivo; in short: as §2
Rattus norvegicus [11] = assay: Neuroprotective activity in Sprague-Dawley rat ischemia-reperfusion model measured as cell density in retinal ganglion cell layer at 30 mg/kg, po relative to control; type: functional, organism-based; design: dose 30 mg/kg; in short: as §3
[12] = Tmax in Sprague-Dawley rat at 10 mg/kg, po; type: ADME, organism-based; design: dose 10 mg/kg, route oral; settings: in vivo; in short: as §2
[13] = AUC (0-infinity) in Sprague-Dawley rat at 3 mg/kg, iv; type: ADME, organism-based; design: time infinity, dose 3 mg/kg, route intravenous; settings: plasma; in short: as §2
[14] = Cmax in Sprague-Dawley rat at 10 mg/kg, po; type: ADME, organism-based; design: dose 10 mg/kg, route oral; settings: in vivo; in short: as §2
Rattus norvegicus [15] = assay: Neuroprotective activity in Sprague-Dawley rat ischemia-reperfusion model measured as cell density in retinal ganglion cell layer at 500 mg/kg, po; type: functional, organism-based; design: dose 500 mg/kg; in short: as §3
[16] = Cmax in Sprague-Dawley rat at 500 mg/kg, po; type: ADME, organism-based; design: dose 500 mg/kg, route oral; settings: in vivo; in short: as §2
[17] = AUC (0-infinity) in Sprague-Dawley rat at 500 mg/kg, po; type: ADME, organism-based; design: time infinity, dose 500 mg/kg, route oral; settings: plasma; in short: as §2
[18] = Tmax in Sprague-Dawley rat at 500 mg/kg, po; type: ADME, organism-based; design: dose 500 mg/kg, route oral; settings: in vivo; in short: as §2
[19] = Apparent permeability from apical to basolateral side of the Caco-2 cell; type: ADME, cell-based; settings: human
[20] = Lipophilicity, log D of the compound; type: physicochemical; settings: octanol/water

Row | Structure (SMILES) | IC50 [1] [µM] | solubility [2] [µg/mL] | remaining at 0.5 h [3] [%] | IC50 [4] [µM] | Vd [5] [L/kg] | bioavailability [7] [%] | half-life [8] [min] | clearance [10] [mL/min/kg] | AUC(0-inf) [13] [µM·h] | other results
1 | CC(C)[C@H](NS(=O)(=O)c1ccc(F)cc1)C(=O)N[C@H]1CCOC1O (stereo partly specified) | 2.6 | 1500 (≈ 4160 µM) | 79 | 0.88 | – | – | – | – | – | –
2 | CCCCNC(=O)C(=O)[C@H](CC(C)C)NC(=O)[C@@H](NS(=O)(=O)c1ccc(F)cc1)C(C)C | – | 5.3 (≈ 11.2 µM) | 25 | – | – | – | – | – | – | –
3 | CC(C)C[C@H](NC(=S)Nc1ccccc1)C(=O)N[C@H]1CCOC1O (stereo partly specified) | 0.19 | – | 100 | 0.086 | 2.3 | 66 | 114 | 55 | 2.6 | AUC(0-inf) [6]: 5.7 µM·h; Activity (Rattus norvegicus [9]): 6.38; Activity (Rattus norvegicus [11]): inactive; Tmax [12]: 15 min; Cmax [14]: 5.6 µM

Further lines, with some results ahead:

Row | IC50 [1] [µM] | solubility [2] [µg/mL] | remaining at 0.5 h [3] [%] | IC50 [4] [µM] | Vd [5] [L/kg] | bioavailability [7] [%] | half-life [8] [min] | clearance [10] [mL/min/kg] | AUC(0-inf) [13] [µM·h] | Structure (SMILES) | other results
4 | > 100 | – | – | > 100 | – | – | – | – | – | CC(C)C[C@@H](C#N)NC(=O)[C@@H](NS(=O)(=O)c1ccc(F)cc1)C(C)C | –
5 | – | – | 64 | – | – | – | – | – | – | CC(C)C[C@@H](/C=N/NC(=O)CN(C)C)NC(=O)[C@@H](NS(=O)(=O)c1ccc(F)cc1)C(C)C | –
6 | 0.049 | 100 (≈ 268 µM) | 3 | – | 6.1 | 18 | 42 | 89 | 1.5 | CC(C)C[C@@H](C=O)NC(=O)[C@@H](NS(=O)(=O)c1ccc(F)cc1)C(C)C | Activity (Rattus norvegicus [15]): Active; Cmax [16]: 9.4 µM; AUC(0-inf) [17]: 45 µM·h; Tmax [18]: 60 min; Papp A→B [19]: 2.6 ×10⁻⁶ cm/s; logD [20]: 1.7
